Compound activity as filed in PubChem.
The sample as a whole holds a higher share of hits than the screen did.
HUVEC prolif 384 – blocks proliferation of human endothelial cells | HUVEC proliferation, CellTiter-Glo luminescence, 72 h; active compounds read low | viability, % at 10 µM (by protocol) | 86,000 compounds, 1.1% hits;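 active means viability at or below 30%; inactive means viability above 30%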;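 further: 100% = median luminescence of DMSO-only cell control wells on each plate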
Fibroblast inh – blocks proliferation of human lung fibroblasts; viability, % at 10 µM; LL 47 human lung fibroblast viability, ATP luminescence; active compounds read low; AID 719; 85,000 compounds, 1.1% hits;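 active means viability at or below 50% in the single dose screen; inactive means viability above 50%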;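 further: compound exposure lasted 72 h before the ATP readout; 100% = median luminescence of untreated cell-only wells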
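Material: human lung fibroblast line LL 47, low passage; Evaluation: viability percentage against median untreated-cell control; Buffer or medium: 15% FBS in IMEM; Incubation: 72 h compound exposure at 37 °C after overnight plating; Dosing: 0.1% DMSO in all compound wells; Measured by: CellTiter-Glo luminescence.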
PTEN del growth – growth suppressors of cells with PTEN tumor suppressor deletion; AID 827; HCT116 PTEN-null viability, CellTiter-Glo, 60 h; active compounds read low; 140,000 compounds, 1.2% hits; viability, % at 10 µM;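 active means viability at or below a set limit, 4 SD under the median of all tested compounds, cut at about 3.7% in these data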;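 further: PTEN knockout HCT116 line with beta catenin targeted HCT116 as companion control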
H69AR inhibit – growth inhibitors of human H69AR lung tumor cells; H69AR lung tumor viability, ATP luminescence, 72 h; active compounds read low; AID 598; viability, % at 10 µM; 85,000 compounds, 6% hits;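 active means viability at or below 40%; inactive means viability above 40%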;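 further: multidrug resistant small cell line overexpressing MRP-1 efflux transporter; 100% = mean luminescence of untreated control wells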
bCat KO growth – beta-catenin-lacking colon tumor cell growth suppression; HCT116 beta-catenin knockout viability, CellTiter-Glo, 60 h; active compounds read low; viability, % at 10 µM; 140,000 compounds, 1.5% hits; AID 818;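 active means viability at or under a set limit, the compound median less 4 SD, cut at about 6% in these data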;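 further: 0% = Hyamine 1622 control at 20 µM and 100% = untreated cell control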
Starred values were filed as active, the others as inactive; . = no result shown.

SMILES | HUVEC prolif 384 | Fibroblast inh | PTEN del growth | H69AR inhibit | bCat KO growth
CC(=NC(C)c1ccccc1)c1c(O)[nH]c(=O)[nH]c1=O (centres undefined) | . | . | 97.7 | . | 94.3
CCN(CC)CCCNC(=O)c1c(O)c2ccccc2n(Cc2ccccc2)c1=O | 100.5 | 74.2 | 46.6 | 9.1* | 38.8
CC1=C(/C=C/c2ccccc2)CCN(C)C1 | . | . | 99.9 | . | 95.1
O=C1CN=C(c2cccs2)c2c(sc3c2CCCC3)N1 | 62.4 | 94.7 | 25.5 | 21.4* | 24.7
O=C1C2CCCN2C(c2ccccc2)N1c1ccccn1 (centres undefined) | 95.7 | 104.3 | 105.1 | 99.1 | 92.5
CCOC(=O)C1=C(N)Oc2cc(C)oc(=O)c2C12C(=O)N1c3c(cc(OC)cc32)C(C)=CC1(C)C (centres undefined) | 90.6 | 96.3 | 42.6 | 31.4* | 60.0
CCOc1cccc(OCC)c2c(C)[n+](CC3CCCO3)c(C)c1-2 (centres undefined) | 94.6 | 103.5 | 108.0 | 32.1* | 95.8
C/C(=N\Nc1cccc2ccccc12)c1c(O)n(Cc2ccccc2)c(=O)[nH]c1=O | . | . | 69.5 | . | 75.6
O=C(Nc1ccc(Cl)cc1)Nc1nccs1 | 53.5 | 55.8 | 35.6 | 29.2* | 20.1
CCN(CC)CCNC(=O)c1c(O)c2ccccc2n(Cc2ccccc2)c1=O | 107.0 | 90.1 | 64.1 | 26.6* | 48.6
CC(=Nc1ccc2c(c1)CCC2)c1c(O)n(C2CCCCC2)c(=O)[nH]c1=O | 42.1 | 37.2* | 95.4 | 40.4 | 54.1
